ANO1 block: TMEM16A chloride channel inhibitors, primary screen, cell-based, HTS | Anoctamin-1 (Mus musculus), Q8BHY3 | HEK293 TMEM16A/YFP iodide influx fluorescence, ionomycin | normalized B-score (activity score, 25-100; higher = stronger inhibition) at 10 µM | 310,000 compounds, 1.2% hits | AID 588511, 2011;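 active = ratio plate-corrected score three or more library SD toward inhibition, starting fluorescence score within five deviations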;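 note: score derived from kinetic fluorescence span divided by baseline fluorescence per well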
Target sequence (Q8BHY3 whole entry, looked up): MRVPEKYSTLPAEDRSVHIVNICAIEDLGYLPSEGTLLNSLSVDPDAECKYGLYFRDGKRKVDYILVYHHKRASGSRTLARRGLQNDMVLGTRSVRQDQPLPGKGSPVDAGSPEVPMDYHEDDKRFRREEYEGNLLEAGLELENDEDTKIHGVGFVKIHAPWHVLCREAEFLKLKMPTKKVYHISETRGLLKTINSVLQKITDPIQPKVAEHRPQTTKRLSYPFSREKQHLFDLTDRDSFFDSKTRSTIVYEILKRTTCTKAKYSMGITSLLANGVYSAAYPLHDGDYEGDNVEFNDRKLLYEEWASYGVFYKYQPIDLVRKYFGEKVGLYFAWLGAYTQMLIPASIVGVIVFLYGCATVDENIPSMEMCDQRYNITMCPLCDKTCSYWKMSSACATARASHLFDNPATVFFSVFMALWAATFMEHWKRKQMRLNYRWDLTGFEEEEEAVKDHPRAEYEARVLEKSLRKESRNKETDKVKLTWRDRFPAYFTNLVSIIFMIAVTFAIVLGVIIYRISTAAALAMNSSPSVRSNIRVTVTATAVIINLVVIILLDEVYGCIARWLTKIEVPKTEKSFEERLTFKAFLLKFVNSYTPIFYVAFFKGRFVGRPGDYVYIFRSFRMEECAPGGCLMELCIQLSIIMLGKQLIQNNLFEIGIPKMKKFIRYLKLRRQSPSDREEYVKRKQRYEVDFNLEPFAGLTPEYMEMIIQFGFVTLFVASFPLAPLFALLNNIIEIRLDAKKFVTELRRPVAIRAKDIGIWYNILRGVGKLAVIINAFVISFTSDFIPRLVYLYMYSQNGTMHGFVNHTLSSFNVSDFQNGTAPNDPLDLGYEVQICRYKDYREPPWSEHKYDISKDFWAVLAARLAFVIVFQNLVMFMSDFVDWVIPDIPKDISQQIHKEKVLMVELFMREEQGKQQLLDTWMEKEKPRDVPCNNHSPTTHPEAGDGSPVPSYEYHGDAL
SR-BI DiI inh: inhibitors of SR-BI mediated HDL lipid uptake, primary screen, ldlA[mSR-BI] cells, fluorescence, single point; Scavenger receptor class B member 1 (Mus musculus), Q61009; ldlA[mSR-BI] CHO cells, DiI-HDL uptake fluorescence, 3 h; inhibition, % at 12.5 µM; 320,000 compounds, 0.96% hits; AID 488896, 2010;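 active = mean replicate inhibition of at least 70% and a set share of replicates each scoring 70 or more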
SR-BI DiI-HDL act: activators of SR-BI mediated DiI-HDL uptake, primary screen, ldlA[mSR-BI] CHO cells, DiI fluorescence | 3 h; 100 = double the neutral-control signal | activation, % at 12.5 µM | 320,000 compounds, 0.096% hits | AID 504775, 2011;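 active = mean replicate activation of at least 60% and every replicate at or above 60%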
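Test system: SR-BI-overexpressing, LDLR-lacking CHO cells; Medium: Ham's F12 with 0.5% BSA, HEPES 25 mM, pH 7.4; Schedule: 3 h, 37 °C; Technique: bottom-read fluorescence, 550/595 nm.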
FID counter: compounds displacing fluorescent DNA intercalator, primary screen, artefact control for HCV NS3 helicase inhibitor project, biochemical, FID fluorescence. DNA fluorescent intercalator displacement. inhibition, % at 7.9 µM. 290,000 compounds, 0.17% hits. AID 1845, 2009; in the data active = inhibition above about 37%;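 note: higher means more ethidium bromide displaced from hairpin DNA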
Kir21 inh: inhibitors of mouse Kir2.1 inward-rectifier potassium channel; Inward rectifier potassium channel 2 (Mus musculus), P35561; 310,000 compounds, 0.85% hits; B-score at 10 µM; HEK293-Kir2.1, FluxOR thallium flux fluorescence; active compounds read low; AID 1672, 2009;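 active = fluorescence ratio B-score at or below minus 3 SD of library scores, with starting-brightness B-score within 2 SD, cut at about -4.2 in these data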;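 note: channel flux triggered by added potassium and thallium sulfate stimulus; B-score of peak minus minimum fluorescence over baseline after thallium stimulus; more negative B-score means stronger Kir2.1 block with less thallium influx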
ANO1 activ: TMEM16A chloride channel activators or potentiators, primary screen, cell-based, HTS | 340,000 compounds, 0.3% hits | Anoctamin-1 (Mus musculus), Q8BHY3 | HEK293 TMEM16A/YFP-H148Q/I152L, iodide quench fluorescence; active compounds read low | AID 623877, 2012 | B-score at 10 µM;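 active = fluorescence-ratio B-score plate-corrected deviation score at least 3 library SD below zero, with starting fluorescence score within 5 deviations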;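 note: channel opened by trigger with iodide after compound preincubation; score built on the fluorescence ratio of max minus min over baseline; more negative score means more quench and so TMEM16A activation or potentiation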
Each line names hits and unclear results; the compound was inactive in the other large screens. Rows were chosen to be rich in hits. Some 3% of all compounds tested hit in one or more screens of this group.

CC(C(=O)Nc1ccccc1)c1ccc(-c2ccccc2)c(F)c1 (configuration not stated)	ANO1 block 100
O=C(/C=C1\NC2(CCCC2)Cc2ccccc21)C(=O)N/N=C/c1ccccc1O	SR-BI DiI inh 114.1
CCn1c(=O)c2cc(C(=O)NCCN3CCOCC3)sc2c2ccccc21	SR-BI DiI inh 87.9
CCN(CC)S(=O)(=O)c1cc(NC(=O)NCCCl)ccc1C	none (no result: SR-BI DiI inh, SR-BI DiI-HDL act)
C[C@H](NC(=O)c1ccccc1)C(=O)N1CCC2(CC1)NCCc1[nH]cnc12	none
Cc1cnc(NC(=O)c2ccc3ncsc3c2)s1	none (no result: ANO1 block, FID counter, Kir21 inh)
CCN1CCN(c2cc(C)c3cc(NC(=O)c4ccc(OC)c(OC)c4)ccc3n2)CC1	none
CCCN1CCN(CCCNC(=S)Nc2ccc3nc(N4CCN(CC)CC4)cc(C)c3c2)CC1	FID counter 37 (no result: SR-BI DiI inh, SR-BI DiI-HDL act)
O=C(CSc1nnnn1C1CC2CCC1C2)Nc1ccnc2ccccc12 (configuration not stated)	ANO1 block 100 (no result: Kir21 inh)
CSc1ncccc1C(=O)OCC(=O)c1ccccc1Br	ANO1 activ -23
CCc1ccc2nc3sc(C(=O)O)cc3cc2c1	none
CCOC(=O)c1ccc(-c2ccc(-c3cc(=O)oc4cc(OC)c(OC)c(OC)c34)cc2)cc1	none (no result: ANO1 block, FID counter, Kir21 inh, ANO1 activ)
O=C(OCc1ccccc1)/C(=C/c1cccc(Br)c1)NC(=O)c1ccco1	none
CN(C)c1ccc(C(=O)/C=C/c2cccnc2)cc1	none
CCN(CC)Cc1cc(Nc2ccnc3cc(Cl)ccc23)ccc1O	FID counter 69
Nc1ccc2c(c1)C(=O)Cc1ccccc1S2	none
Cc1nc2ccc(NC(=O)c3cccs3)cc2s1	none
CC(C)(C)c1ccc(C(=O)CC(=O)c2cc(Cl)ccc2O)cc1	ANO1 block 25
Cc1ccc(C(=O)Nc2cccc(NC(=O)c3ccc(C)cc3)n2)cc1	none (no result: SR-BI DiI inh, SR-BI DiI-HDL act, FID counter)
COc1ccc(CN2CCN(C(=O)C3CCN(S(=O)(=O)c4cccs4)CC3)CC2)c(OC)c1OC	SR-BI DiI inh 75.8
O=C(NNC(=O)c1ccc2ccccc2c1O)c1cccs1	SR-BI DiI inh 106
CCN(CC)S(=O)(=O)c1cc(NC(=O)c2ccc(Br)s2)ccc1C	SR-BI DiI inh 75
CCCCC(CC)CNS(=O)(=O)c1ccc2c(c1)CCN2C(=O)CCC(=O)O (configuration not stated)	Kir21 inh -8.02
COCCN1CC(C(=O)NCCc2nc(C)c(C)s2)CCC1=O (configuration not stated)	none
CCCN(CC(=O)Nc1ccccc1C)C(=O)C1CC(=O)N(c2ccc(CC)cc2)C1 (configuration not stated)	none (no result: ANO1 block, FID counter, Kir21 inh)
COc1ccccc1CNCc1cc(Br)ccc1OC	Kir21 inh -6
Cc1nc(N2CCN(Cc3ccccc3)CC2)nc2c1C(=O)CC(c1ccco1)C2 (configuration not stated)	Kir21 inh -5.33
CC(C(=O)O)c1ccc(-c2ccccc2)c(F)c1 (configuration not stated)	none
COc1cc(CNC2CCCC2)cc(Cl)c1OCc1ccc(F)cc1	Kir21 inh -5
CC1(C)CC(=O)c2c(O)cc(OCC(=O)Nc3ccc(CCO)cc3)cc2O1	none
O=C(O)CCCNc1cc(N2CCN(C(=O)c3ccco3)CC2)c2noc3c2c1C(=O)c1ccccc1-3	none
Cc1cc(Cl)ccc1OC(C)C(=O)Nc1ccccc1N1CCOCC1 (configuration not stated)	ANO1 block 100, ANO1 activ -19.5
Cn1c(O)c(C=Nc2ccc(N3CCOCC3)cc2)c(=O)n(C)c1=S	ANO1 activ -4.8 (no result: ANO1 block)
N#CCCN1CCCc2cc(N=Nc3ccc(C(F)(F)F)cc3)ccc21	SR-BI DiI inh 98.1
Cn1nnnc1SCCNCc1ccccc1OCc1ccc(Cl)cc1	Kir21 inh -4.3
O=C(COC(=O)COc1ccccc1)Nc1ccc(Br)cc1F	SR-BI DiI-HDL act 63.5 (no result: ANO1 block, FID counter, Kir21 inh)
CC(C)(CNC(=O)c1cccc(S(=O)(=O)Nc2ccc(Br)cc2)c1)N1CCOCC1	none (no result: FID counter)
CCOC(=O)c1ccc(NC(=O)c2ccc(OC(C)C)c(OC)c2)cc1	SR-BI DiI inh 92
COc1cccc(NC(=O)c2ccc(NC(=O)C(C)(C)C)cc2)c1	none
Cc1cc(C)cc(NC(=S)N=Nc2c(O)n(C)c3ccc(S(=O)(=O)N4CCOCC4)cc23)c1	SR-BI DiI inh 86.6
CC1(C)CC(N2CCC(=O)N(C3CC(C)(C)NC(C)(C)C3)C2)CC(C)(C)N1	FID counter 37
O=S(=O)(NC1CCCCC1Oc1ccccc1)c1ccccc1 (configuration not stated)	Kir21 inh -5.4
O=C(Nc1ccc(Br)c2ccccc12)c1ccc2ccccc2c1O	ANO1 block 100
O=C(N/N=C/c1c[nH]c2ccccc12)c1cc(-c2cccc3ccccc23)n[nH]1	none
CCN1CCN(c2ccc(S(=O)(=O)N3CCCCC3)cc2NC(=O)/C=C/c2ccc(Cl)cc2)CC1	none (no result: ANO1 block, FID counter, Kir21 inh)
Cc1ccc(-c2nnc(N3CCC(C)CC3)c3ccccc23)cc1	none
COc1ccc(/C=N/Nc2ccc([N+](=O)[O-])cc2)cc1Cn1cc([N+](=O)[O-])cn1	SR-BI DiI inh 95
Cc1ccc(C(=O)CC(=O)c2cc(Cl)ccc2O)cc1	none
COc1ccc(/C=N/NC(=O)c2cccc(NC(=O)c3ccccc3Cl)c2)cc1	none
COc1cc(/C=C2\SC(=S)N(N(C)c3ccccc3)C2=O)ccc1O	none (no result: SR-BI DiI inh, SR-BI DiI-HDL act)

Screens (PubChem BioAssay)
